Source: ChEMBL document CHEMBL1154734, “Small-sized human immunodeficiency virus type-1 protease inhibitors containing allophenylnorstatine to explore the S2' pocket” (J Med Chem, 2009)
Converted amounts (≈) assume the structure as drawn.

Key:
Protease = Protease (Human immunodeficiency virus 1, UniProt Q9YQ12); assay: Inhibition of HIV1 recombinant protease after 15 mins by fluorescence assay
[1] = target: Protease (Human immunodeficiency virus 1) (UniProt Q9YQ12); assay: Inhibition of HIV1 recombinant protease at 50 nM after 15 mins by fluorescence assay
Method in brief: (§1)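 Recombinant HIV-1 protease was assayed in MES–NaOH pH 5.5 with DTT, EDTA and NaCl, with inhibitor at 50 nM final (500 nM DMSO stock). The substrate was H-Lys-Ala-Arg-Val-Tyr-Phe(p-NO2)-Glu-Ala-Nle-NH2, and the reaction ran 15 min at 37 °C. It was stopped with 1 N HCl. The N-terminal fragment was quantified by RP-HPLC with fluorescence at ex 275/em 305 nm.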

[2] = test system: Human immunodeficiency virus 1; assay: Antiviral activity against HIV1 pNL4-3 infected in human MT4 cells assessed as inhibition of virus-induced cytopathic effect after 5 days by MTT assay; type: functional, organism-based; settings: Human immunodeficiency virus 1, pNL4-3, MT4, 120 h
Method in brief: (§2)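 HIV-1 (IIIB or pNL4-3) inoculated into MT-4 cells. Cultures were treated with an equal volume of a 1% DMSO solution of compound at several concentrations plus 10% fetal bovine serum, then incubated 5 days at 37 °C in CO2, in triplicate. After MTT, optical density gave the percent cytopathic effect reduction. EC50 was fitted to a median-effect equation.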

[3] = target: Protease (Human immunodeficiency virus 1) (UniProt Q9YQ12); assay: Inhibition of HIV1 recombinant protease at 1 nM after 3 hrs by fluorescence assay
[4] = test system: Human immunodeficiency virus 1; assay: Antiviral activity against HIV1 3B infected in human MT4 cells assessed as inhibition of virus-induced cytopathic effect after 5 days by MTT assay; type: functional, organism-based; settings: Human immunodeficiency virus 1, 3B, MT4, 120 h; method in brief: as §2
[5] = test system: Human immunodeficiency virus 1; assay: Antiviral activity against indinavir-resistant HIV1 harboring L10R/M46I/L63P/V82T/I84V mutant protease infected in human MT4 cells assessed as inhibition of virus-induced cytopathic effect after 5 days by MTT assay; type: functional, organism-based; settings: Human immunodeficiency virus 1, MT4, 120 h
Method in brief: (§3)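 MT-4 cells inoculated with HIV-1 wild-type pNL4-3 or indinavir-resistant IND-R, then given an equal volume of compound in 1% DMSO at several concentrations with 10% fetal bovine serum. Incubated 5 days at 37 °C in CO2, in triplicate. MTT read-out by optical density gave percent cytopathic-effect reduction; EC50 was fitted to a median-effect equation.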

[6] = test system: Human immunodeficiency virus 1; assay: Fold resistance, ratio of EC50 for indinavir-resistant HIV1 harboring L10R/M46I/L63P/V82T/I84V mutant protease infected in human MT4 cells to EC50 for HIV1 pNL4-3 infected in human MT4 cells; type: functional; method in brief: as §3
[7] = test system: Human immunodeficiency virus; assay: Inhibition of recombinant HIV protease at 50 nM after 15 mins by fluorescence assay; method in brief: as §1
[8] = test system: Human immunodeficiency virus 1; assay: Antiviral activity against HIV1 pNL4-3 infected in human MT4 cells assessed as inhibition of virus-induced cytopathic effect after 5 days by MTT assay in absence of human serum; type: functional, organism-based; settings: Human immunodeficiency virus 1, pNL4-3, MT4, 120 h; method in brief: as §2
[9] = test system: Human immunodeficiency virus 1; assay: Antiviral activity against HIV1 pNL4-3 infected in human MT4 cells assessed as inhibition of virus-induced cytopathic effect after 5 days by MTT assay in presence of 50% human serum; type: functional, organism-based; settings: Human immunodeficiency virus 1, pNL4-3, MT4, 120 h
Method in brief: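 MT-4 cells were infected with wild-type HIV-1 (IIIB or pNL4-3) in the presence of 50% human serum. Compound was added at several concentrations from a 1% DMSO solution, and cells were incubated 5 days at 37 °C in triplicate. Cytopathic effect reduction was read by MTT optical density, and EC50 was derived from a median-effect equation fit.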

[10] = test system: Human immunodeficiency virus 1; assay: Ratio of EC50 for HIV1 pNL4-3 infected in human MT4 cells in presence of 50% human serum to EC50 for HIV1 pNL4-3 infected in human MT4 cells in absence of human serum; type: functional
Method in brief: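 HIV-1 pNL4-3 was inoculated into MT-4 cells, then test compound was added at several concentrations in 1% DMSO with 10% FBS. Cultures were incubated 5 days at 37 °C in CO2, in triplicate, and the cytopathic effect was read by MTT optical density. EC50 was fitted to a median-effect equation with and without 50% human serum. The serum binding effect is their ratio.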

[11] = Aqueous solubility in 0.1% TFA after 30 mins by RP-HPLC analysis; type: physicochemical; settings: 0.1% TFA in water

Chain of Protease (Human immunodeficiency virus 1) (Q9YQ12 as listed by the source): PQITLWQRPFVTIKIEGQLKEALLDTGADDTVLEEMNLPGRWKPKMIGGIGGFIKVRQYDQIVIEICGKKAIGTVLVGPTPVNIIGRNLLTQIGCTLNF
Chain of Protease (Q9YQ12 whole entry): as the sequence (Q9YQ12 as listed by the source) above

SMILES | Ki (Protease) | inhibition [1] | inhibition [7] | solubility at 0.5 h [11] | EC50 [2] | inhibition [3] | EC50 [4] | EC50 [5] | Ratio EC50 [6] | EC50 [8] | EC50 [9] | Ratio EC50 [10]
Cc1ccccc1CNC(=O)[C@H]1N(C(=O)[C@@H](O)[C@H](Cc2ccccc2)NC(=O)c2cccc(O)c2C)CSC1(C)C | 0.031 nM | 99% |  |  | 60 nM | 72% | 33 nM | 100 nM | 1.7 |  |  | 
Cc1c(O)cccc1C(=O)N[C@@H](Cc1ccccc1)[C@H](O)C(=O)N1CSC(C)(C)[C@H]1C(=O)NC(C)(C)c1ccccc1 |  |  | 82% |  |  |  | 123 nM |  |  |  |  | 
Cc1c(O)cccc1C(=O)N[C@@H](Cc1ccccc1)[C@H](O)C(=O)N1CSC(C)(C)[C@H]1C(=O)NCc1c(F)cccc1Cl |  | 97% |  |  | 25 nM | 50% | 32 nM | 157 nM | 6.3 |  |  | 

The next lines start with results.

Ki (Protease) | inhibition [1] | inhibition [7] | solubility at 0.5 h [11] | SMILES | EC50 [2] | inhibition [3] | EC50 [4] | EC50 [5] | Ratio EC50 [6] | EC50 [8] | EC50 [9] | Ratio EC50 [10]
0.19 nM | 98% |  |  | C=C(C)CNC(=O)[C@H]1N(C(=O)[C@@H](O)[C@H](Cc2ccccc2)NC(=O)c2cccc(O)c2C)CSC1(C)C | 17 nM |  |  |  |  |  |  | 
0.0024 nM | 99% |  |  | Cc1cccc(C)c1CNC(=O)[C@H]1N(C(=O)[C@@H](O)[C@H](Cc2ccccc2)NC(=O)c2cccc(O)c2C)CSC1(C)C |  | 82% |  |  |  |  |  | 
 | 98% |  | 8480 µg/mL (≈ 14.9 mM) | C=C(C)CNC(=O)[C@H]1N(C(=O)[C@@H](O)[C@H](Cc2ccccc2)NC(=O)COc2c(C)cc(N)cc2C)CSC1(C)C |  | 43% |  |  |  | 10 nM | 82 nM | 8.2
